The subject of assay [1] is SH-SY5Y. The experiment in a line: Neuroprotective activity against H2O2-induced cell damage in human SH-SY5Y cells assessed as increase in cell viability preincubated for 24 hrs followed by H2O2 addition and measured after 4 hrs by MTT assay. The format is functional, cell-based. Put shortly:
(§1)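 Cells at 3.5×10^4 cells/mL in 96-well plates were grown 24 h (37 °C, 5% CO2). Test agent was added at five concentrations for 24 h, then H2O2 (4.8 mM stock) to model and drug wells. After PBS washes, MTT (5 mg/mL) was added for 4 h, formazan was dissolved in DMSO and OD was read at 550 nm. Proliferation rate = (drug − injury OD)/(control − injury OD). EC50 came from a formula using maximum concentration and summed, maximal and minimal rates.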
(In general: Formazan colour is commonly taken as a measure of viable cells.)

Assay [2] is described as follows: Neuroprotective activity against H2O2-induced cell damage in human HBMEC2 cells assessed as increase in cell viability preincubated for 24 hrs followed by H2O2 addition and measured after 4 hrs by MTT assay. The format is functional, cell-based. Particulars: HBMEC-2. Put shortly:
as §1

For assay [3], the system named is SH-SY5Y. The experiment in a line: Protection against H2O2-induced apoptosis in human SH-SY5Y cells assessed as reduction in cell shrinkage at 1.56 to 6.25 uM preincubated for 24 hrs followed by H2O2 addition measured after 4 hrs by Giemsa staining based inverted phase contrast microscopic analysis. The format is functional. Put shortly: (§2)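 Cells at 3.5×10^4 cells/mL in 24-well plates were pretreated 24 h with compound at three concentrations, then H2O2 (4.8 mM stock) for 4 h. After PBS washes, cells were fixed in 4% paraformaldehyde/70% cold ethanol for 10 min. Staining was 6% Giemsa or DAPI for 5 min in the dark. Random fields were photographed at 200× by microscope, alongside control and model groups.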

The test system of assay [4] is SH-SY5Y. The experiment in a line: Protection against H2O2-induced apoptosis in human SH-SY5Y cells assessed as decrease in number of irregular cells preincubated for 24 hrs followed by H2O2 addition measured after 4 hrs by DAPI staining based inverted phase contrast microscopic analysis. The format is functional, cell-based. Put shortly: as §2
A short description of assay [5]: Inhibition of H2O2-induced apoptosis in human HBMEC2 cells assessed as normal cells at 1.56 uM preincubated for 24 hrs followed by H2O2 addition measured after 4 hrs by Annexin V-FITC/propidium iodide staining based flow cytometry (reference value: 62.1 %). The format is functional, HBMEC-2. Also noted: scale not given: the % may be the effect or the level left. In short, it runs like this:
(§3)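 Cells were seeded at 3.5×10^4 cells/mL in 6-well plates at 37 °C, 5% CO2. Compound was added at three concentrations for 24 h, then H2O2 (4.8 mM stock solution) to model and drug wells for 4 h. Cells were collected, washed in cold PBS and resuspended in annexin-binding buffer. Staining was annexin V-FITC 10 min, then PI 5 min, in the dark, followed by flow cytometry with quadrant gating.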
A general note: Flow cytometry measures light scatter and fluorescence of single cells or particles in a stream.

The nature of assay [6]: Inhibition of H2O2-induced apoptosis in human HBMEC2 cells assessed as late apoptotic cells at 3.13 uM preincubated for 24 hrs followed by H2O2 addition measured after 4 hrs by Annexin V-FITC/propidium iodide staining based flow cytometry (reference value: 29.4 %). The format is functional, HBMEC-2. Also noted: scale not given: the % may be the effect or the level left. Put shortly: as §3

Assay [7] is described as follows: Inhibition of H2O2-induced apoptosis in human HBMEC2 cells assessed as normal cells at 3.13 uM preincubated for 24 hrs followed by H2O2 addition measured after 4 hrs by Annexin V-FITC/propidium iodide staining based flow cytometry (reference value: 62.1 %). The format is functional, HBMEC-2. More on the design: scale not given: the % may be the effect or the level left. In short, it runs like this: as §3

A short description of assay [8]: Inhibition of H2O2-induced apoptosis in human HBMEC2 cells assessed as early apoptotic cells at 3.13 uM preincubated for 24 hrs followed by H2O2 addition measured after 4 hrs by Annexin V-FITC/propidium iodide staining based flow cytometry (reference value: 8.1 %). The format is functional, HBMEC-2. Also noted: scale not given: the % may be the effect or the level left. Put shortly: as §3

The subject of assay [9] is SH-SY5Y. The experiment in a line: Inhibition of H2O2-induced apoptosis in human SH-SY5Y cells assessed as late apoptotic cells at 1.56 uM preincubated for 24 hrs followed by H2O2 addition measured after 4 hrs by Annexin V-FITC/propidium iodide staining based flow cytometry (reference value: 26.5 %). The format is functional. More on the design: scale not given: the % may be the effect or the level left. Put shortly: as §3

Assay [10] relates to SH-SY5Y. The experiment in a line: Inhibition of H2O2-induced apoptosis in human SH-SY5Y cells assessed as normal cells at 1.56 uM preincubated for 24 hrs followed by H2O2 addition measured after 4 hrs by Annexin V-FITC/propidium iodide staining based flow cytometry (reference value: 67.2 %). The format is functional. More on the design: scale not given: the % may be the effect or the level left. In short, it runs like this:
as §3

In assay [11] the test system is SH-SY5Y. The experiment in a line: Inhibition of H2O2-induced apoptosis in human SH-SY5Y cells assessed as early apoptotic cells at 1.56 uM preincubated for 24 hrs followed by H2O2 addition measured after 4 hrs by Annexin V-FITC/propidium iodide staining based flow cytometry (reference value: 5.4 %). The format is functional. More on the design: scale not given: the % may be the effect or the level left. Put shortly:
as §3

Assay [12] has as its system SH-SY5Y. The experiment in a line: Inhibition of H2O2-induced apoptosis in human SH-SY5Y cells assessed as early apoptotic cells at 3.13 uM preincubated for 24 hrs followed by H2O2 addition measured after 4 hrs by Annexin V-FITC/propidium iodide staining based flow cytometry (reference value: 5.4 %). The format is functional. More on the design: scale not given: the % may be the effect or the level left. Put shortly: as §3

For assay [13], the system named is SH-SY5Y. The experiment in a line: Inhibition of H2O2-induced apoptosis in human SH-SY5Y cells assessed as necrotic cells at 6.25 uM preincubated for 24 hrs followed by H2O2 addition measured after 4 hrs by Annexin V-FITC/propidium iodide staining based flow cytometry (reference value: 0.9 %). The format is functional. More on the design: scale not given: the % may be the effect or the level left. In short, it runs like this:
as §3

Assay [14] concerns SH-SY5Y. The experiment in a line: Inhibition of H2O2-induced apoptosis in human SH-SY5Y cells assessed as early apoptotic cells at 6.25 uM preincubated for 24 hrs followed by H2O2 addition measured after 4 hrs by Annexin V-FITC/propidium iodide staining based flow cytometry (reference value: 5.4 %). The format is functional. Also noted: scale not given: the % may be the effect or the level left. In short, it runs like this: as §3

The test system of assay [15] is HBMEC-2. The experiment in a line: Protection against H2O2-induced mitochondrial dysfunction in human HBMEC2 cells assessed as recovery of mitochondrial membrane potential at 1.56 to 6.25 uM preincubated for 24 hrs followed by H202 addition measured after 4 hrs by Rh123 staining based inverted light microscopic analysis. The format is functional, cell-based. In short, it runs like this: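 Cells in 96-well plates (3.5×10^4 cells/mL) were grown 24 h. They were pretreated 24 h with compound at three concentrations, then exposed to H2O2 (4.8 mM stock) for 4 h. Medium was removed and Rh123 added for 30 min at 37 °C. Cells were washed twice in cold PBS and examined immediately under an inverted microscope for green fluorescence.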

A further assay is filed under the species Gallus gallus. The experiment in a line: Induction of angiogenesis in chicken embryo assessed as up regulation of VEGFR2 mRNA expression at 1 mg/ml by RT-PCR analysis. The format is functional, organism-based. Put shortly:
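Total RNA came from chick embryos of the 1 mg/mL CAM group (Trizol extraction) and was reverse-transcribed with M-MLV. SYBR real-time PCR ran 40 cycles of 94 °C 15 s / 60 °C 35 s, then 72 °C 10 min. Expression was quantified relative to controls by the 2^-ΔΔCT method.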

Assay [16] relates to SH-SY5Y. The experiment in a line: Protection against H2O2-induced apoptosis in human SH-SY5Y cells assessed as increase in cell number preincubated for 24 hrs followed by H2O2 addition measured after 4 hrs by DAPI staining based inverted phase contrast microscopic analysis. The format is functional. In short, it runs like this: as §2
Assay [17] deals with SH-SY5Y. The experiment in a line: Protection against H2O2-induced apoptosis in human SH-SY5Y cells assessed as increase in cell number at 1.56 to 6.25 uM preincubated for 24 hrs followed by H2O2 addition measured after 4 hrs by Giemsa staining based inverted phase contrast microscopic analysis. The format is functional. Put shortly:
as §2

The test system of assay [18] is HBMEC-2. The experiment in a line: Protection against H2O2-induced apoptosis in human HBMEC2 cells assessed as increase in cell number at 1.56 to 6.25 uM preincubated for 24 hrs followed by H2O2 addition and measured after 4 hrs by Giemsa staining based inverted phase contrast microscopic analysis. The format is functional. Put shortly:
as §2

Active and inactive are the calls of the source. No cut-off for these calls is given here.

Regarding `COc1cc(CNC(=O)/C=C/c2cc(OC)c(OC)cc2OC)ccc1O`, the EC50 (usually the concentration giving half of the maximal effect) came to 2410 nM in the assay on SH-SY5Y [1] and 3.26 µM in assay [2]. The outcome with SH-SY5Y [3], in the assay on HBMEC-2 [15], in the assay listed under Gallus gallus, in the assay with SH-SY5Y [17] and in the assay on HBMEC-2 [18] was Active. Also, the Activity result with SH-SY5Y [4] is “Dose-dependent effect”; in assay [5], 70.6%; in assay [6], 10.5%; in [7] it was 80.5%; in assay [8], 8.9%; in the assay with SH-SY5Y [9], 23.9%. In addition, the Activity in the assay on SH-SY5Y [10] is 70.4%; in the assay on SH-SY5Y [11], 4.3%; in the assay on SH-SY5Y [12], 4.2%; in the assay on SH-SY5Y [13], 1.1%; in the assay on SH-SY5Y [14], 2.6%; with SH-SY5Y [16] it was “Dose-dependent effect”.

The values above are taken from ChEMBL document CHEMBL4406851, “Design, synthesis and biological evaluation of cinnamic acid derivatives with synergetic neuroprotection and angiogenesis effect” (Eur J Med Chem, 2019).
